Shown are actives, neighbours in structure and some others; about 3.4% of the full set was active somewhere.
CHRM1 PAM = human M1 muscarinic receptor positive allosteric modulators, primary screen, CHO-K1 cells, Fluo-8 calcium fluorescence, 1536-well; CHO-K1 hM1, ACh EC20; 0% = ACh EC20, 100% = maximal ACh; activation, % at 3 µM; 0.088% of 360,000 active; AID 588819, 2011; in the data active = activation above about 19%, passing the limit was not always enough
M1 antag = human M1 muscarinic receptor antagonists, primary screen, CHO-K1 cells, Fluo-8 calcium fluorescence, 1536-well. Muscarinic acetylcholine receptor M1 (Homo sapiens), P11229. CHO-K1 hM1, ACh EC80 antagonist. inhibition, % at 3 µM. 1.3% of 360,000 active;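 active = percent inhibition above its own plate's cutoff, namely the mean of that plate's compound wells plus 3 SD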;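 note: peak over basal fluorescence ratio during 140 s after agonist addition; 0% = ACh EC80 plus DMSO and 100% = DMSO alone without agonist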
TAAR1 antag = human TAAR1 antagonists, primary screen, Fluo-8 calcium fluorescence, CHO RD-HGA16 cells | inhibition, % at 3 µM | AID 624466, 2012 | 1.5% of 360,000 active | antagonist;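 active = inhibition above a per-plate cutoff, the mean inhibition of test compounds on that plate plus 3 SD, cut at about 49% in these data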;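 note: 0% = DMSO plus EC80 beta-PEA response and 100% = DMSO alone without agonist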
Target sequence (Q96RJ0 whole entry, looked up): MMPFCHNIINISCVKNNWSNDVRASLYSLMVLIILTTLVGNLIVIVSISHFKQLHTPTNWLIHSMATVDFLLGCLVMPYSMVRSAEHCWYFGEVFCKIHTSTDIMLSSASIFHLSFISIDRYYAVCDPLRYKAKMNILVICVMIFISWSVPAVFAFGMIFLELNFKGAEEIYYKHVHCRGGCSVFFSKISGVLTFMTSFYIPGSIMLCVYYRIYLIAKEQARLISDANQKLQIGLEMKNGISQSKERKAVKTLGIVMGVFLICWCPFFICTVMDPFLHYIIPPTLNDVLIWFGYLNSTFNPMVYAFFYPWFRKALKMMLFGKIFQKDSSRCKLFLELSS
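Assay system: RD-HGA16 CHO cells with stable hTAAR1 and Gα16 / Reagent: EC80 β-phenethylamine stimulus / Doses: 3 µM, single point / Timing: dye loading 75 min at 37 °C, then 30 min room temperature / Measured by: Fluo-8 intracellular calcium dye fluorescence, real-time kinetic reads / Controls: vehicle wells and EC80 agonist wells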
M1 ag = human M1 muscarinic receptor agonists, primary screen, Fluo-8 calcium fluorescence, CHO-K1 cells, HTS; CHO-K1 hM1, agonist mode; 0% DMSO, 100% acetylcholine EC100; AID 588814, 2011; activation, % at 3 µM; 0.33% of 360,000 active; Muscarinic acetylcholine receptor M1 (Homo sapiens), P11229;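 active = activation above the run's mean compound activation plus 3 SD, cut at about 16% in these data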;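 note: peak over basal fluorescence ratio within a 140 s kinetic read after compound addition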
TAAR1 agonist = human TAAR1 agonists, primary screen, Fluo-8 calcium fluorescence, CHO RD-HGA16 cells. activation, % at 3 µM. 0.99% of 360,000 active. AID 624467, 2012. vehicle wells 0%, saturating PEA agonist 100%;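 active = activation above the mean activation of all test compounds in the run plus 3 SD, cut at about 38% in these data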
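Repeats: no replicates (n 1) | Material: CHO-derived RD-HGA16 cells with stable Gα16 and human TAAR1 | Technique: Kinetic Fluo-8 calcium fluorescence | Schedule: 17-24 h seeding, 75 min 37 °C dye, 30 min RT | Evaluation: % activation from peak over basal fluorescence ratio, DMSO-to-PEA scaled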
TAAR1 ag confirm = human TAAR1 agonists, retest of hits, confirmation, Fluo-8 calcium fluorescence, CHO RD-HGA16 cells | shares compounds with TAAR1 agonist | scaled: DMSO 0%, maximal phenethylamine 100% | activation, % at 3 µM | 82% of 2,400 active | AID 651783, 2012;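 active = activation above a cutoff set at the run's mean compound activation plus 3 SD, cut at about 39% in these data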
Ga16 ag counter = nonselective calcium mobilization agonists, CHO-Ga16 cells, counter-screen for hTAAR1 agonist project, cell-based, fluorescence, CHO-Ga16 parental line; Fluo-8 calcium fluorescence; normalized to maximal ATP response, DMSO zero; activation, % at 3 µM; AID 651787, 2012; 50% of 2,400 active; shares compounds with TAAR1 agonist;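 active = activation above the run cutoff, the mean activation over all tested wells plus 3 SD, cut at about 12% in these data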;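 note: 0% = DMSO wells and 100% = maximal ATP response on the peak over basal ratio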
TAAR1 desens = TAAR1 desensitization by agonist hits, confirmation, counter-screen for TAAR1 agonist project, cell-based, fluorescence, tachyphylaxis; CHO RD-HGA16 hTAAR1, Fluo-8 calcium, beta-PEA response inhibition; shares compounds with TAAR1 agonist; inhibition, % at 3 µM; 46% of 2,400 active; AID 651951, 2012;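 active = inhibition above the run cutoff, the mean inhibition of all test compounds plus 3 SD, cut at about 49% in these data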;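 note: beta-PEA stimulus applied at its EC80; loss of beta-PEA calcium signal after compound pretreatment read as receptor desensitization; 0% = DMSO with beta-PEA at EC80 and 100% = DMSO alone without agonist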
Ga16 nonsel ant = inhibition of ATP-evoked calcium response in CHO-Ga16 cells, counter-screen for TAAR1 agonist project, cell-based, fluorescence; shares compounds with TAAR1 agonist; 39% of 2,400 active; AID 651952, 2012; CHO-Ga16 ATP-induced calcium, Fluo-8 fluorescence; inhibition, % at 3 µM;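 active = inhibition above the plate's mean compound inhibition plus 3 SD, computed per plate, cut at about 22% in these data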;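 note: 0% = EC80 ATP with DMSO and 100% = DMSO wells without ATP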
An asterisk follows results filed as active; . = not tested or not shown.

SMILES	CHRM1 PAM	M1 antag	TAAR1 antag	M1 ag	TAAR1 agonist	TAAR1 ag confirm	Ga16 ag counter	TAAR1 desens	Ga16 nonsel ant
C/C(NCCc1ccccc1)=C1/CCOC1=O	7	-10	90*	0	91*	98*	0	88*	3
O=C(NCCCN1CCOCC1)c1ccc(Br)cc1	4	-7	11	-6	2	.	.	.	.
CN(C)CCSc1nnc2[nH]c3ccccc3c2n1	11	-8	6	-7	44*	83*	0	41	-2
O=C(C1=C(O)C(=O)N(CCc2ccccc2)C1c1cccnc1)c1ccco1 (stereo unspecified)	8	-34	-1	-2	47*	59*	5	4	-3
COC(=O)c1cccc(CN2C(=O)C(C)Oc3ccc(C)cc32)c1 (stereo unspecified)	-5	2	-17	-6	5	.	.	.	.
NS(=O)(=O)c1ccc(CCNC(=O)CCC(=O)c2cccs2)cc1	0	0	-11	-3	5	.	.	.	.
Nc1nc(SCC(=O)NCCc2ccccc2)[nH]c(=O)c1-c1ccccc1	.	.	19	.	62*	53*	0	13	7
Oc1ccc(C2CNCc3sccc32)cc1O (stereo unspecified)	-3	-19	78*	1	92*	105*	6	95*	5
N#C/C(=C\c1coc2ccc(O)cc2c1=O)C(=O)Nc1nc2ccccc2s1	-13	21	104*	62*	480*	316*	295*	102*	95*
Brc1ccccc1OCCCCCN1CCOCC1	-12	24	-8	-3	1	.	.	.	.
COc1cccc(-c2ccc(NC(=O)C3CCCN(Cc4cnc(N(C)C)s4)C3)cc2)c1 (stereo unspecified)	-3	6	28	4	63*	64*	33*	30	18
COc1ccc(Cl)cc1Cn1c(C)c(C(=O)NCc2ccc(C#N)cc2)sc1=O	-32	44*	76*	-3	68*	74*	37*	74*	50*
CN1C(C(=O)NCCc2cccs2)CC2Cn3c(nc4ccccc43)C21 (stereo unspecified)	12	-6	.	-5	.	.	0	.	2
CC(CCc1ccccc1)NC(=O)COC(=O)c1cccc2ccccc12 (stereo unspecified)	4	-3	-22	-3	3	.	.	.	.
COc1ccc(-c2nn(-c3ccccc3)cc2CNC[C@H]2O[C@@H](n3cnc4c(=O)[nH]c(N)nc43)[C@H](O)[C@@H]2O)cc1	5	-28	-5	-5	4	.	.	.	.
CCOC(=O)[C@]12CCCC=C1N(CCC1=CCCCC1)C(=O)[C@H](CC(=O)NCc1ccc(OC)c(OC)c1)C2	.	.	-38	.	-2	.	.	.	.
O=C(C(=O)N1CCc2ccccc2C1)c1cn(CC(=O)N2CCOCC2)c2ccccc12	10	-4	-6	-5	75*	39*	5	-1	8
CCOc1ccc(NS(=O)(=O)c2ccc(NC(=S)NC(=O)C(C)C)cc2)cc1	-2	9	14	7	59*	42*	20*	9	17
COc1cc(OC)cc(-c2c(-c3cccs3)c3cc(-c4ccc(C(N)=O)cc4)ccc3n2C)c1	14	-7	-5	0	17	.	.	.	.
CCN1C(=O)/C(=C/C=C2\N(CC)c3cc(S(=O)(=O)N(C)C)ccc3N2c2ccccc2)SC1=S	5	-10	36	6	62*	48*	56*	72*	78*
COc1ccccc1CN1CCNC(=O)C1CC(=O)O (stereo unspecified)	8	-3	15	-2	5	.	.	.	.
CCCN(CC#CC(O)(c1ccccc1)c1cccnc1)CCC (stereo unspecified)	-10	14	1	-6	6	.	.	.	.
O=C(N[C@H](Cc1ccccc1)C(=O)NCc1ccc2c(c1)OCO2)[C@H]1O[C@@H](n2ccc(=O)[nH]c2=O)[C@H](O)[C@@H]1O	.	.	-12	.	1	.	.	.	.
O=C1c2cccc3c(N4CCCCC4)ccc(c23)C(=O)N1c1ccccc1O	-13	44*	65*	40*	130*	24	33*	36	50*
CC1(C(=O)NS(=O)(=O)C2CC2)CCN(C(=O)c2ccc(F)c(Cl)c2)C1 (stereo unspecified)	7	-12	0	0	0	.	.	.	.
SMILES	CHRM1 PAM	M1 antag	TAAR1 antag	M1 ag	TAAR1 agonist	TAAR1 ag confirm	Ga16 ag counter	TAAR1 desens	Ga16 nonsel ant
CCCCc1c(-c2ccccc2OC)ncn1CCc1ccccc1	.	.	34	.	61*	77*	12*	66*	27*
COC(=O)c1cnc(Nc2nc(C(N)Cc3ccccc3)cs2)nc1C(F)(F)F (stereo unspecified)	26*	-12	43	15	63*	50*	27*	31	23*
Cc1ccc2c(c1)N(CC(=O)NCC(C)c1ccccc1)C(=O)c1cccnc1O2 (stereo unspecified)	10	-6	47	0	56*	74*	3	50*	10
CC(O)(c1cccnc1)c1nc(-c2cccc3cccnc23)cs1 (stereo unspecified)	6	-9	-21	3	-1	.	.	.	.
CCCCN1Cc2ccccc2Oc2cc(Br)ccc2S1(=O)=O	26*	-16	-1	31*	49*	69*	55*	19	18
O=C(NCc1ccccc1)[C@@H]1CCCN1C(=O)[C@H]1CCCN1C(=O)c1ccc(Cl)cc1	.	.	-29	.	0	.	.	.	.
O=C(CCCn1c(=S)[nH]c2cc3c(cc2c1=O)OCO3)NCCc1ccccc1Cl	-1	1	-12	-4	52*	21	0	8	2
Cc1ccc(NC(=S)NC(=O)Cc2ccccc2)c(O)c1	6	-4	47	18*	66*	73*	27*	43	24*
